Data: ChEMBL document CHEMBL1137426, “Bivalent inhibitors of glutathione S-transferase: the effect of spacer length on isozyme selectivity” (Bioorg Med Chem Lett, 2006)

Experiments:
[1] = target: T1, Glutathione S-transferase A1 (Homo sapiens, UniProt P08263); experiment: Inhibition of GST A1-1
T1 sequence (P08263 whole entry): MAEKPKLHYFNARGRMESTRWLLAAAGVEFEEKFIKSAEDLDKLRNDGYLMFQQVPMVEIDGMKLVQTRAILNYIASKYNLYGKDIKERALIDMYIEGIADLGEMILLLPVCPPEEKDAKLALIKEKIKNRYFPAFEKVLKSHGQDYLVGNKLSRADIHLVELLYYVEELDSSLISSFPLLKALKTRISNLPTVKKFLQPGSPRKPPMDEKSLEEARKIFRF

Homo sapiens = species on record: Homo sapiens; experiment: Selectivity for GST A1-1 over GST P1-1
Summary of the method: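 Ratio of IC50s from CDNB–GSH conjugation assays. Each E. coli-expressed, purified enzyme at 20 nM, GSH and CDNB at the respective K_M. Inhibitor diluted from DMSO stock into water, final DMSO <1%. Absorbance at 340 nm for 1 min, four-log concentration span, triplicate.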

[2] = target: Glutathione S-transferase P (Homo sapiens, UniProt P09211); experiment: Inhibition of GST P1-1
Sequence of Glutathione S-transferase P (P09211 whole entry): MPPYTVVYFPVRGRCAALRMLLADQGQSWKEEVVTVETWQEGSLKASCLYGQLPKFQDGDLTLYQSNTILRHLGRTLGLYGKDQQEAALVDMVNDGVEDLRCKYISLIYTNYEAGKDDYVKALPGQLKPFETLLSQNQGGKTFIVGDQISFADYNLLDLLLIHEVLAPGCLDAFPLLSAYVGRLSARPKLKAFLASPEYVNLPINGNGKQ

IC50 [1] [µM]	Selectivity ratio (Homo sapiens)	IC50 [2] [µM]	SMILES
0.0327	30		C=C(CC)C(=O)c1ccc(OCC(=O)NCc2cc(CNC(=O)COc3ccc(C(=O)C(=C)CC)c(Cl)c3Cl)cc(C(N)=O)c2)c(Cl)c1Cl
0.024	29	0.704	C=C(CC)C(=O)c1ccc(OCC(=O)NCC(=O)NCc2cc(CNC(=O)CNC(=O)COc3ccc(C(=O)C(=C)CC)c(Cl)c3Cl)cc(C(N)=O)c2)c(Cl)c1Cl
5			C=C(CC)C(=O)c1ccc(OCC(=O)O)c(Cl)c1Cl [ETHACRYNIC ACID]
13.8	1.1	15	C=C(CC)C(=O)c1ccc(OCC(=O)NCCCC(=O)NCc2cccc(C(N)=O)c2)c(Cl)c1Cl
